Screening data: PubChem, Broad Institute
This is one part of a sample in which hits are shown more often than they occur.
STK33 inh: blocks human STK33 kinase activity | purified STK33, MBP phosphorylation, ADP-Glo luminescence | 320,000 tested, 0.073% active | inhibition, % at 10 µM | Q9BYT3;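 active means inhibition at or above 25%, using the most active replicate where run in duplicate; inactive means inhibition below 25%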
GSK3B inh: inhibitors of human GSK3beta kinase; P49841; GST-GSK3beta kinase, ADP-Glo luminescence, 60 min; stronger effect = lower value; activity score (negative = inhibition), % at 10 µM; 300,000 tested, 0.038% active;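 active means more than half of replicate wells score below -50%, meaning over 50% inhibition versus plate controls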
Target sequence (P49841 whole entry, looked up): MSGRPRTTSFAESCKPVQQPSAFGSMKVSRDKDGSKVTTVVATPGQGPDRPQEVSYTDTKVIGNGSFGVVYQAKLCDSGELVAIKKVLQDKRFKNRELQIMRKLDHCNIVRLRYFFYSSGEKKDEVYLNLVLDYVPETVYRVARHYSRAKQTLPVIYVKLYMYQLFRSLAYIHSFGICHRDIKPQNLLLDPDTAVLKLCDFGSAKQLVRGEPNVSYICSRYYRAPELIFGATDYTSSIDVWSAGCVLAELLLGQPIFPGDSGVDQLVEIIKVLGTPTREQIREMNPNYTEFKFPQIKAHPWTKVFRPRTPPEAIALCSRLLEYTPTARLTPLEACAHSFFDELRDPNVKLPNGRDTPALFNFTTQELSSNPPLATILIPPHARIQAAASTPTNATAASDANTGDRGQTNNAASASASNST
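Test system – GST-tagged human GSK3beta kinase, cell-free · Incubation – 60 min enzyme reaction, room temperature · Signal – ADP-Glo luminescence · Also added – peptide substrate and ATP at 25 µM · Controls – DMSO neutral wells and GW8510 at 20 µM as positive · Buffer or medium – Tris/MgCl2 kinase buffer · Measure – Luminescence-derived activity versus plate DMSO and GW8510 wells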
Dyrk1A ADPGlo: blocks rat Dyrk1A kinase activity; inhibition, % at 12.5 µM; Q63470; ADP-Glo luminescence, NFATc1 peptide; AID 504441; 310,000 tested, 0.43% active; in the data active means inhibition above about 50%
GSK3 alpha inh: inhibitors of human GSK-3 alpha kinase; ADP-Glo luminescence, 60 min; 320,000 tested, 0.1% active; inhibition, % at 10 µM; AID 2650;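 active means more than half of replicates show inhibition above 20%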;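 further: GST-tagged GSK-3 alpha with peptide substrate and 25 µM ATP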
CDK5 inh: CDK5/p35 (human) kinase inhibition. Q00535+Q15078. Recombinant CDK5/p35, ADP-Glo luminescence, 60 min. inhibition, % at 10 µM. 330,000 tested, 0.01% active. AID 488839;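 active means highest replicate inhibition of at least 50% and at least 75% of replicates reaching 50%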
Dyrk1A artifact: counter-screen for Dyrk1A inhibitors: ADP-Glo luciferase artifacts; shares compounds with Dyrk1A ADPGlo; ADP-Glo luciferase artifact assay, no Dyrk1A, luminescence; AC50, µM (highest dose often 12 µM); 1,300 tested, under 10 active;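 active means fitted half-maximal dose AC50 no more than ten times the top valid tested dose, with luminescence dropping as dose rises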
Large screens that a line does not name were inactive (follow-up assays come after a bar, where shown).

Cc1cc(C)c(S(=O)(=O)c2cccc(Br)c2C)c(=O)[nH]1	none
Oc1ccc(-c2csc(-c3cccnc3)n2)cc1O	Dyrk1A ADPGlo 51 | Dyrk1A artifact inactive
Cc1ccccc1CC(=O)N1CCN(S(=O)(=O)c2ccc(Cl)s2)CC1	none (no result: GSK3B inh)
CC[N+](C)(C)CCN(Cc1ccc(Cl)cc1)c1ccccn1	none
COc1cc(/C=C2/SC(=O)NC2=O)ccc1Oc1ccc([N+](=O)[O-])cc1[N+](=O)[O-]	Dyrk1A ADPGlo 80 | Dyrk1A artifact inactive
O=C1NC(=O)/C(=C/c2ccc(O)cc2)S1	STK33 inh 33, Dyrk1A ADPGlo 90 | Dyrk1A artifact inactive
O=C1/C(=C/c2ccc(O)c(O)c2)Oc2cc(O)ccc21	STK33 inh 46, Dyrk1A ADPGlo 68 (no result: GSK3B inh) | Dyrk1A artifact inactive
CN(C)CCNc1ccc2nnn3c4ccc(O)cc4c(=O)c1c23	none (no result: STK33 inh, GSK3B inh, Dyrk1A ADPGlo, GSK3 alpha inh)
O=C(N/N=C/c1ccccn1)c1cc(-c2ccccc2Cl)n[nH]1	Dyrk1A ADPGlo 51 | Dyrk1A artifact inactive
O=C(Nc1cccc(-c2nc3cccnc3s2)c1)c1ccc(Cl)nc1	none
O=C1C(Nc2ccc(O)cc2)=C/C(=N/S(=O)(=O)c2cccs2)c2ccccc21	Dyrk1A ADPGlo 70 (no result: STK33 inh, GSK3 alpha inh) | Dyrk1A artifact inactive
CC(OC(=O)c1ccncc1)C(=O)NC1CCCC1 (centres undefined)	none
CN(C)S(=O)(=O)c1ccc(NC(=O)c2cc3ccccc3o2)cc1	Dyrk1A ADPGlo 75 | Dyrk1A artifact inactive
COC(=O)c1cccn(CC(=O)c2ccc(Cl)cc2Cl)c1=O	none
O=c1oc(Nc2cccc(F)c2)nc2ccccc12	none
N#Cc1c(C(F)(F)F)cc(-c2cccc(Cl)c2)[nH]c1=O	Dyrk1A ADPGlo 54 | Dyrk1A artifact inactive
CCc1ccc(-c2cc(C(=O)N/N=C/c3ccccn3)[nH]n2)cc1	none
O=C(c1ccc2c(c1)OCCCO2)N1CCCCC1	Dyrk1A ADPGlo 59 | Dyrk1A artifact inactive
CC1CCc2sc(C(=O)NNC(=S)NC3CC3)cc2C1 (centres undefined)	none
O=C(CSc1nnc(CNC(=O)c2ccccc2)o1)Nc1nccs1	none (no result: Dyrk1A ADPGlo)
CC1CCc2nc(NC(=O)CN3CCOCC3)sc2C1 (centres undefined)	none
Cc1ccccc1C(=O)NNC(=O)CCCCC(=O)NNC(=O)c1ccccc1C	Dyrk1A ADPGlo 66 | Dyrk1A artifact inactive
O=C(NN1C(=O)/C(=C/c2ccc(O)c([N+](=O)[O-])c2)SC1=S)c1ccccc1Cl	Dyrk1A ADPGlo 74 | Dyrk1A artifact inactive
CCN(CC)CCn1c2ccccc2c(=O)c2c(O)ccc(O)c21	Dyrk1A ADPGlo 85 (no result: STK33 inh, GSK3B inh, GSK3 alpha inh) | Dyrk1A artifact inactive
Cc1cc(OC(C)C(=O)N2CCN(c3ccc(F)cc3)CC2)c2c(C)c(C)c(=O)oc2c1 (centres undefined)	none
O=C1c2ccccc2C(=O)N1CCCc1cn(C[C@H]2CC[C@H](Cn3cc(CCCN4C(=O)c5ccccc5C4=O)nn3)O2)nn1	none (no result: STK33 inh, GSK3B inh, GSK3 alpha inh)
O=C1OCC/C1=C\c1ccc(O)cc1	Dyrk1A ADPGlo 92 | Dyrk1A artifact inactive
CCN1CCN(Cc2ccc(NC(=O)c3cc(NC(=O)c4nccnc4N)cc(OC)c3)cc2C(F)(F)F)CC1	Dyrk1A ADPGlo 55 | Dyrk1A artifact inactive
CCN(CC)c1ccc(C=C2SC(=S)NC2=O)cc1	none (no result: STK33 inh, GSK3B inh, Dyrk1A ADPGlo, GSK3 alpha inh)
CCC1(c2ccc(F)cc2)NC(=O)N(CC(=O)N2CCc3ccccc32)C1=O (centres undefined)	none (no result: GSK3B inh, Dyrk1A ADPGlo)
Cc1ccccc1C(=O)NNC(=O)Cc1cccc2ccccc12	none
COc1ccc2[nH]c(C(=O)N/N=C/c3ccccc3OC)cc2c1	Dyrk1A ADPGlo 63 | Dyrk1A artifact inactive
O=C(Cn1c(=O)[nH]c2ccccc2c1=O)Nc1ccc2c(c1)OCO2	none (no result: Dyrk1A ADPGlo, CDK5 inh)
CCN(CC)CCCNc1ccc2ncn3c4ccc(O)cc4c(=O)c1c23	Dyrk1A ADPGlo 87 (no result: STK33 inh, GSK3B inh, GSK3 alpha inh) | Dyrk1A artifact inactive
Fc1ccccc1-c1nc(-c2ccc(-c3nn[nH]n3)cc2)no1	Dyrk1A ADPGlo 59 (no result: GSK3B inh) | Dyrk1A artifact inactive
c1cncc(-c2ccc3ncnc(NCc4cccs4)c3c2)c1	none (no result: GSK3B inh)
O=C(Nc1cccc(-c2cn3cccnc3n2)c1)c1ccc(Br)o1	STK33 inh 32, Dyrk1A ADPGlo 51 | Dyrk1A artifact inactive
C=CCOc1ccc(/C=C2\SC(=Nc3cccnc3)NC2=O)cc1	Dyrk1A ADPGlo 61 | Dyrk1A artifact inactive
Nc1nccnc1C(=O)OCC(=O)NC1CCCc2ccccc21 (centres undefined)	none (no result: GSK3B inh, Dyrk1A ADPGlo)
COc1cc2c(ccc3cc(OC)c(OC)c(O)c32)cc1O	STK33 inh 35, Dyrk1A ADPGlo 94, CDK5 inh 81 | Dyrk1A artifact inactive
Nc1nc(Nc2cccc(F)c2)nc2ccccc12	Dyrk1A ADPGlo 74 | Dyrk1A artifact inactive
COc1cccc(-c2sc3ccccc3c2-c2ccc(OCCN3CCCC3)cc2)c1	Dyrk1A ADPGlo 51 (no result: GSK3B inh) | Dyrk1A artifact inactive
O=C(Nc1cccc(-c2nc3cccnc3s2)c1)c1cccnc1Cl	Dyrk1A ADPGlo 62 | Dyrk1A artifact inactive
Cc1cc2nc(-c3ccc4c(c3)CCC4)ccn2n1	none
COc1cccc(NC(=O)Nc2ccc3c(c2)N(C)C(=O)CS3)c1	Dyrk1A ADPGlo 50 | Dyrk1A artifact inactive
COc1cc(/C=N/N2C(=O)CSC2=S)ccc1O	Dyrk1A ADPGlo 52 | Dyrk1A artifact inactive
CC(=O)c1sc(NC(=O)CN2C(=O)C3CC=CCC3C2=O)nc1-c1ccccc1 (centres undefined)	none (no result: STK33 inh, Dyrk1A ADPGlo, GSK3 alpha inh)
CC1CCc2nc(NC(=O)CN3CCN(Cc4ccc5c(c4)OCO5)CC3)sc2C1 (centres undefined)	Dyrk1A ADPGlo 55 | Dyrk1A artifact inactive
CC(=O)c1cccc(NC(=O)Nc2cccs2)c1	Dyrk1A ADPGlo 53 | Dyrk1A artifact inactive
Cc1c(C)c2c(OCC(=O)N3CCC(C(N)=O)CC3)cc3c(c2oc1=O)CCC(C)(C)O3	none
Cc1cc(C)c(S(=O)(=O)/N=C2\C=C(Nc3ccc(C(=O)O)cc3)C(=O)c3ccccc32)c(C)c1	Dyrk1A ADPGlo 69 | Dyrk1A artifact inactive
CC(=O)c1nc2ccccc2n1S(=O)(=O)c1ccc(C)cc1	none (no result: GSK3 alpha inh)
CC(C)NC(=O)N(C)C[C@H]1Oc2ccc(NS(=O)(=O)c3ccccc3)cc2C(=O)N([C@H](C)CO)C[C@H]1C	none (no result: GSK3B inh)
O=c1cc(-c2ccccc2Cl)oc2ccc([N+](=O)[O-])c(O)c12	none
CCc1noc(C)c1C(=O)Nc1cc(S(=O)(=O)N(CC)CC)ccc1N1CCOCC1	none (no result: STK33 inh, GSK3 alpha inh)
COc1ccc(Nc2cc(C)c3ccc(O)cc3n2)cc1	none
CCCCNCCCCOc1ccccc1	none
O=C(CCN=C1NS(=O)(=O)c2ccccc21)OCc1ccccc1	none (no result: STK33 inh, GSK3 alpha inh)
Cc1ccc(-c2cn(S(=O)(=O)c3cccc4nsnc34)nc2N)cc1	none
COc1cc(/C=C2/SC(N)=NC2=O)ccc1Oc1ccc([N+](=O)[O-])cc1[N+](=O)[O-]	none
CCCc1cc2c(-c3ccccc3)cc(=O)oc2cc1OCc1ccc(C(=O)O)o1	none
COc1cc(/C=C2\CCC/C(=C\c3ccc(O)c(OC)c3)C2=O)ccc1O	none
CC(=O)c1nc2ccccc2n1S(=O)(=O)c1ccc(Cl)cc1	Dyrk1A ADPGlo 83 | Dyrk1A artifact inactive
